According to ChEMBL document CHEMBL1126896, “Preparation and anti-HIV activity of O-acylated heparin and dermatan sulfate derivatives with low anticoagulant effect” (J Med Chem, 1993):

Columns and labels:
HuT78 [1] = assay: Giant-cell formation between persistently HIV-1 infected HUT-78 cells and uninfected MOLT-4 cells; format: functional, cell-based
Summary of the method: (§1)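 MOLT-4 cells were co-cultured with an equal number of HUT-78 cells persistently infected with HIV-1 IIIB or HIV-2 ROD, with varying compound concentrations. Syncytia were counted by flow cytofluorography after 24 h. EC50 is the concentration giving 50% protection against giant-cell formation.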

HuT78 [2] = assay: Giant-cell formation between persistently HIV-2 infected HUT-78 cells and uninfected MOLT-4 cells; format: functional, cell-based; details: hut78; summary of the method: as §1
MT4 [3] = assay: Effective concentration to achieve 50% protection of MT-4 cells against the cytopathic effect of HIV-1; format: functional, cell-based
MT4 [4] = assay: Selectivity index for CC50 (cytotoxic concentration based on the reduction of the viability of mock-infected MT-4 cells) to that of EC50 against HIV-1; format: functional
Summary of the method: (§2)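 MT-4 cells at 3 × 10^5 cells/mL were infected with HIV-1 IIIB or HIV-2 ROD at 100 CCID50/mL, or mock-infected, alongside serial compound dilutions. Viability was read by MTT after 5 days at 37 °C. CC50 comes from mock-infected cells and EC50 from protection against cytopathicity. Index = CC50/EC50.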

MT4 [5] = assay: Effective concentration to achieve 50% protection of MT-4 cells against the cytopathic effect of HIV-2; format: functional, cell-based
MT4 [6] = assay: Selectivity index for CC50 (cytotoxic concentration based on reduction of viability of mock-infected MT-4 cells) to that of EC50 against HIV-2; format: functional; summary of the method: as §2
[7] = In vitro anticoagulant activity determined by clotting test of activated partial thromboplastin time (APTT) on a pool of human plasma; format: functional
Summary of the method: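 Activated partial thromboplastin time clotting test on pooled human plasma, run on an automatic coagulometer. Activities were calculated according to the European Pharmacopoeia.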

[8] = Homo sapiens, HuT78, read-out: EC50
[9] = Homo sapiens, MT4, read-out: EC50

SMILES | EC50 (HuT78 [1]; hut78) [µg/mL] | EC50 (HuT78 [2]) [µg/mL] | EC50 (MT4 [3]; mt4) [µg/mL] | Selectivity index (MT4 [4]) | EC50 (MT4 [5]; mt4) [µg/mL] | Selectivity index (MT4 [6]) | EC50 (HuT78 [1]; [8]) [µg/mL] | APTT [7] [IU mg-1] | EC50 (MT4 [3]; [9]) [µg/mL] | EC50 (MT4 [5]; [9]) [µg/mL]
CCCCCC(=O)OC/C(=C\C(=O)[O-])OC1OC(COS(=O)(=O)[O-])C(OC2OC(C(=O)[O-])C(OC3OC(COS(=O)(=O)[O-])C(OC4OC(C(=O)[O-])C(OC5OC(CS(=O)(=O)[O-])C(O)C(OC(=O)CCCCC)C5NS(=O)(=O)[O-])C(OC(=O)CCCCC)C4OS(=O)(=O)[O-])C(OC(=O)CCCCC)C3NS(=O)(=O)[O-])C(OC(=O)CCCCC)C2OS(=O)(=O)[O-])C(OC(=O)CCCCC)C1NS(=O)(=O)[O-].[Na+].[Na+].[Na+].[Na+].[Na+].[Na+].[Na+].[Na+].[Na+].[Na+].[Na+] (stereo in doubt; 3j) | 2 | 10 | 0.4 | >1250 | – | – | – | – | – | –
CCCCCC(=O)OC/C(=C\C(=O)[O-])OC1OC(COS(=O)(=O)[O-])C(OC2OC(C(=O)[O-])C(OC3OC(COS(=O)(=O)[O-])C(OC4OC(C(=O)[O-])C(OC5OC(CS(=O)(=O)[O-])C(O)C(OC(=O)CCCCC)C5NS(=O)(=O)[O-])C(OC(=O)CCCCC)C4OS(=O)(=O)[O-])C(OC(=O)CCCCC)C3NS(=O)(=O)[O-])C(OC(=O)CCCCC)C2OS(=O)(=O)[O-])C(OC(=O)CCCCC)C1NS(=O)(=O)[O-].[Na+].[Na+].[Na+].[Na+].[Na+].[Na+].[Na+].[Na+].[Na+].[Na+].[Na+] (stereo in doubt; 3g) | 6 | 75 | – | – | 0.8 | >650 | – | – | – | –
CC(=O)N[C@H]1[C@@H](O[C@H]2[C@H](OC(C)=O)[C@@H](OC(C)=O)[C@H](O[C@H]3[C@@H](OS(=O)(=O)[O-])[C@@H](NS(=O)(=O)[O-])[C@@H](O[C@@H]4C(C(=O)[O-])O[C@@H](O[C@H]5[C@H](OC(C)=O)[C@@H](CO)O[C@@H]5COS(=O)(=O)[O-])[C@H](OS(=O)(=O)[O-])[C@H]4OC(C)=O)O[C@@H]3COS(=O)(=O)[O-])O[C@@H]2C(=O)[O-])O[C@H](COS(=O)(=O)[O-])[C@@H](O[C@@H]2O[C@@H](C(=O)[O-])[C@@H](O)[C@H](OC(C)=O)[C@H]2OC(C)=O)[C@@H]1OC(C)=O.[Na+].[Na+].[Na+].[Na+].[Na+].[Na+].[Na+].[Na+].[Na+] (some centres not stated) | – | – | – | 76 | – | 1087 | 6.4 | 26 | 6.5 | 0.46
CCCC(=O)OCC1OC(OC2C(C(=O)[O-])OC(OC3C(NC(C)=O)C(OC4C(C(=O)[O-])OC(C)C(OC(=O)CCC)C4O)OC(COC(=O)CCC)C3OS(=O)(=O)[O-])C(OC(=O)CCC)C2OC(=O)CCC)C(NC(C)=O)C(OC)C1OS(=O)(=O)[O-].[Na+].[Na+].[Na+].[Na+] (configuration not stated) | – | – | – | 8 | – | 25 | > 100 | 3.7 | 54.2 | 18
CCCC(=O)OC/C(=C\C(=O)[O-])O[C@H]1O[C@H](COS(=O)(=O)[O-])[C@@H](O[C@@H]2O[C@@H](C(=O)[O-])[C@@H](O[C@H]3O[C@H](COS(=O)(=O)[O-])[C@@H](O[C@@H]4O[C@@H](C(=O)[O-])[C@@H](O[C@H]5O[C@H](CS(=O)(=O)[O-])[C@@H](O)[C@H](OC(=O)CCC)[C@H]5NS(=O)(=O)[O-])[C@H](OC(=O)CCC)[C@H]4OS(=O)(=O)[O-])[C@H](OC(=O)CCC)[C@H]3NS(=O)(=O)[O-])[C@H](OC(=O)CCC)[C@H]2OS(=O)(=O)[O-])[C@H](OC(=O)CCC)[C@H]1NS(=O)(=O)[O-].[Na+].[Na+].[Na+].[Na+].[Na+].[Na+].[Na+].[Na+].[Na+].[Na+].[Na+] (stereo in doubt; 4f) | 1.3 | – | 0.44 | >1136 | 0.3 | >1667 | – | 6.1 | – | –
CCCC(=O)O[C@@H]1[C@@H](OC(C)=O)[C@H](O[C@H]2[C@@H](OS(=O)(=O)[O-])[C@@H](NS(=O)(=O)[O-])[C@@H](O[C@@H]3C(C(=O)[O-])O[C@@H](O[C@H]4[C@H](OC(=O)CCC)[C@@H](CO)O[C@@H]4COS(=O)(=O)[O-])[C@H](OS(=O)(=O)[O-])[C@H]3OC(=O)CCC)O[C@@H]2COS(=O)(=O)[O-])O[C@H](C(=O)[O-])[C@H]1O[C@H]1O[C@H](COS(=O)(=O)[O-])[C@@H](O[C@@H]2O[C@@H](C(=O)[O-])[C@@H](O)[C@H](OC(=O)CCC)[C@H]2OC(C)=O)[C@H](OC(=O)CCC)[C@H]1NC(C)=O.[Na+].[Na+].[Na+].[Na+].[Na+].[Na+].[Na+].[Na+].[Na+] (some centres not stated) | – | – | – | 89 | – | 15.4 | 15.4 | 11 | 0.53 | 0.24
